Assay results from PMC10009879 (RSC Advances, 2023).
Converted amounts (≈) assume the structure as drawn.

Key:
[1] = test system: mice fed a high fat and high sucrose diet; conditions: cited from earlier work
[2] = test system: STZ-induced diabetic rats; conditions: cited from earlier work
yeast α-glucosidase = conditions: in vitro; cited from earlier work
α-glucosidase [3] = assay: α-Glucosidase inhibition type and inhibition constants by Lineweaver–Burk plots; assay type: biochemical, Saccharomyces cerevisiae
Outline: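 Yeast (Saccharomyces cerevisiae) α-glucosidase with 4-nitrophenyl […]-D-glucopyranoside (pNPG) as substrate. The test compound was run at 0, 1.98, 3.97 and 7.93 μM, each in three replicates. Inhibition type was assigned from Lineweaver–Burk plots using a modified published method. Ki (free enzyme) and K′i (enzyme–substrate complex) were derived from the same data.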

α-glucosidase [4] = assay: Screening of α-glucosidase inhibitory activity; assay type: biochemical, Saccharomyces cerevisiae; conditions: times better than acarbose
α-glucosidase [5] = conditions: cited from earlier work
α-glucosidase [6] = conditions: previous study; ref Zhang et al., 23; cited from earlier work

O=c1c(O)c(-c2cc(O)c(O)c(O)c2)oc2cc(O)cc(O)c12 [myricetin]
effect on fasting blood glucose level [1]: cut down the fasting blood glucose level
effect on fasting blood glucose level [2]: cut down the fasting blood glucose level
IC50 yeast α-glucosidase (yeast α-glucosidase): 5 µg/mL (≈ 15.7 µM)

O=c1c(O)c(-c2ccc(O)c(O)c2)oc2c(Br)c(O)cc(O)c12 [Compound 5a, 8-Bromoquercetin]
type of α-glucosidase inhibition (α-glucosidase [3]; Lineweaver–Burk plots, 0, 1.98, 3.97, 7.93 μM): mixed mode inhibitor
Ki (α-glucosidase [3]; read-out: inhibition constant binding with the free enzyme (Ki), secondary plot): 5.58 ± 0.35 µM
inhibition constant binding with the enzyme–substrate complex (K′i) (α-glucosidase [3]; secondary plot): 10.33 ± 0.85 µM
α-glucosidase inhibition relative to the standard drug acarbose (α-glucosidase [4]): thirty-seven times better

O=c1c(O)c(-c2ccc(O)cc2)oc2cc(O)cc(O)c12 [Compound 3, kaempferol]
α-glucosidase inhibition (α-glucosidase [5]): ~95.1%

C[C@@H]1O[C@@H](Oc2c(-c3ccc(O)c(O)c3)oc3cc(O)cc(O)c3c2=O)[C@H](O)[C@H](O)[C@H]1O [Compound 6, quercitrin]
IC50 α-glucosidase inhibition (α-glucosidase [6]): 215 ± 4 µg/mL (≈ 480 µM)
